Columns and labels:
SK-OV-3 [1] = test: Antiproliferative activity against human SKOV3 cells transfected with Escherichia coli nitroreductase nfsB assessed as reduction in cell number after 18 hrs; format: functional, cell-based; conditions: SK-OV-3, 18 h
Summary of the method: (§1)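 Untransfected parental SKOV3 cells were compared with SKOV3 cells expressing E. coli nfsB. Drug exposure lasted 18 h. […] The ratio is IC50 in NTR− cells divided by IC50 in NTR+ cells.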

SK-OV-3 [2] = test: Ratio of IC50 for human SKOV3 cells to IC50 for human SKOV3 cells transfected with Escherichia coli nitroreductase nfsB; format: functional; summary of the method: as §1
V79 [3] = test: Ratio of IC50 for Chinese hamster V79 cells to IC50 for Chinese hamster V79 cells transfected with Escherichia coli nitroreductase nfsB; parameters: species or system Cricetulus griseus
Summary of the method: (§2)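 V79 cells carrying vector only served as the control line. The NTR+ line carried a bicistronic construct encoding E. coli nfsB with a puromycin selection marker. Cells were exposed to drug for 72 h. […] The ratio is IC50 in NTR− cells divided by IC50 in NTR+ cells.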

V79 [4] = test: Antiproliferative activity against Chinese hamster V79 cells transfected with Escherichia coli nitroreductase nfsB assessed as reduction in cell number after 72 hrs; format: functional, cell-based; conditions: Cricetulus griseus, V79, 72 h; summary of the method: as §2
Trypanosoma brucei [5] = test: Trypanocidal activity against of Trypanosoma brucei bloodstream trypomastigote forms assessed as inhibition of parasite growth; format: functional, organism-based
V79 [6] = test: Antiproliferative activity against Chinese hamster V79 cells assessed as reduction in cell number after 72 hrs; format: cell-based; conditions: Cricetulus griseus, V79, 72 h; summary of the method: as §2
SK-OV-3 [7] = test: Antiproliferative activity against human SKOV3 cells after 18 hrs assessed as reduction in cell number; format: functional, cell-based; conditions: SK-OV-3, 18 h; summary of the method: as §1
Trypanosoma brucei [8] = test: Activity of Trypanosoma brucei NTR assessed as NADH oxidation per mg of protein
Summary of the method: (§3)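 Substrate activity reported as the initial velocity of NADH oxidation (nmol/min/mg) with either E. coli nfsB or T. brucei nitroreductase (TbNTR). The reaction was followed by the change in absorbance at 340 nm.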

Escherichia coli = test: Activity of Escherichia coli nitroreductase nfsB assessed as NADH oxidation per mg of protein; summary of the method: as §3
Leishmania major = test: Trypanocidal activity against Leishmania major promastigote forms infected in sandfly gut assessed as inhibition of parasite growth; format: functional, organism-based
SK-OV-3 [9] = test: Antiproliferative activity against human SKOV3 cells with mixed population of 25% NTR(+) cells and 75% NTR(-) cells assessed as bystander effect by measuring mixed population of NTR(+) and NTR (-) cells to produce an IC50 midway on log scale between those in either NTR(+) or NTR(-) cells alone after 18 hrs; format: functional
Summary of the method: (§4)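 Drug exposure lasted 18 h. BE50 is the percentage of NTR+ cells in the mix needed to give an IC50 at the log-scale (geometric) midpoint between the IC50s of pure NTR+ and pure NTR− cultures.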

SK-OV-3 [10] = test: Antiproliferative activity against human SKOV3 cells with mixed population of 25% NTR(+) cells and 75% NTR(-) cells assessed as reduction in cell number after 18 hrs; format: functional, cell-based; conditions: SK-OV-3, 18 h; summary of the method: as §4
Trypanosoma brucei [11] = test: Ratio of 4-nitrobenzyl phosphoramide mustard IC50 to compound IC50 for Trypanosoma brucei bloodstream trypomastigote forms; format: functional

Structure (SMILES) | IC50 (SK-OV-3 [1]) [µM] | Ratio IC50 (SK-OV-3 [2]) | Ratio IC50 (V79 [3]) | IC50 (V79 [4]) [µM] | IC50 (Trypanosoma brucei [5]) [µM] | IC50 (V79 [6]) [µM] | IC50 (SK-OV-3 [7]) [µM] | Activity (Trypanosoma brucei [8]) [nmol/min] | Activity (Escherichia coli) [nmol/min] | IC50 (Leishmania major) [µM] | Activity (SK-OV-3 [9]) [%] | IC50 (SK-OV-3 [10]) [µM] | Ratio IC50 (Trypanosoma brucei [11])
Cc1cc(COP(N)(=O)N(CCCl)CCCl)ccc1[N+](=O)[O-] (centres undefined) | 0.45 | 1060 | 16000 | 0.003 | > 10 | 48 | 477 | 158 | 894 | > 30 | – | – | –
NP(=O)(OCc1ccc([N+](=O)[O-])cc1)N(CCBr)CCBr (centres undefined) | 0.09 | 12244 | 60000 | 0.0001 | – | 6 | 1100 | – | – | – | – | – | –
C[C@H](OP(N)(=O)N(CCCl)CCCl)c1ccc([N+](=O)[O-])cc1 (some centres undefined) | 0.49 | >2000 | 32500 | 0.002 | > 10 | 65 | > 1000 | 52 | 916 | > 30 | – | – | –
NP(=O)(OCc1ccc([N+](=O)[O-])cc1C(F)(F)F)N(CCCl)CCCl (centres undefined) | 0.31 | 570 | 12500 | 0.004 | 7.97 | 50 | 172 | – | – | 5.88 | 2.8 | 1.01 | –
NP(=O)(OCc1ccccc1[N+](=O)[O-])N(CCCl)CCCl (centres undefined) | 5.23 | >190 | >556 | 0.18 | > 10 | > 100 | > 1000 | 19 | 256 | > 30 | – | – | –
COc1cc([N+](=O)[O-])ccc1COP(N)(=O)N(CCCl)CCCl (centres undefined) | – | – | 82000 | 0.0005 | > 10 | 41 | – | 239 | 6980 | 15.6 | – | – | –
NP(=O)(OCc1ccc([N+](=O)[O-])cc1)N(CCCl)CCCl (centres undefined) | 0.099 | 9520 | 73750 | 0.0008 | > 10 | 59 | 943 | 246 | 1280 | > 30 | 5.6 | 0.98 | –
NC(=O)c1cc(COP(N)(=O)N(CCCl)CCCl)ccc1[N+](=O)[O-] (centres undefined) | 6.75 | >150 | >3330 | 0.03 | – | > 100 | > 1000 | – | 211 | – | – | – | –
NP(=O)(OCc1ccc([N+](=O)[O-])cn1)N(CCCl)CCCl (centres undefined) | – | – | 8333 | 0.009 | – | 75 | – | – | – | 8.3 | – | – | –
NP(=O)(OCc1ccc([N+](=O)[O-])cc1Cl)N(CCCl)CCCl (centres undefined) | 0.12 | 1120 | 13100 | 0.002 | 9.14 | 26 | 140 | – | – | 3.1 | 3.2 | 0.54 | 425
COC(=O)c1cc(COP(N)(=O)N(CCCl)CCCl)ccc1[N+](=O)[O-] (centres undefined) | 0.43 | 1000 | 690 | 0.1 | – | 69 | 435 | – | 167 | – | – | – | –
NP(=O)(OCc1ccc([N+](=O)[O-])c(F)c1)N(CCCl)CCCl (centres undefined) | 0.21 | 1200 | 16000 | 0.003 | > 10 | 48 | 246 | 1120 | – | 9.05 | 4.2 | 0.48 | –
NC(=O)Cc1cc([N+](=O)[O-])ccc1COP(N)(=O)N(CCCl)CCCl (centres undefined) | 1.1 | >90 | >2000 | 0.05 | – | > 100 | > 100 | – | – | – | – | – | –
COc1cc(COP(N)(=O)N(CCCl)CCCl)ccc1[N+](=O)[O-] (centres undefined) | 0.44 | 1460 | 16000 | 0.003 | > 10 | 48 | 641 | 0 | 2440 | > 30 | – | – | –
NP(=O)(OCc1cccc([N+](=O)[O-])c1)N(CCCl)CCCl (centres undefined) | 55 | 17 | >385 | 0.26 | > 10 | > 100 | 947 | 369 | 683 | > 30 | – | – | –
NP(=O)(OCc1ccc([N+](=O)[O-])cc1F)N(CCCl)CCCl (centres undefined) | 0.08 | 3290 | 122750 | 0.0004 | 9.54 | 49 | 266 | – | – | 4.72 | 3.9 | 0.37 | –
NC(=O)c1cc([N+](=O)[O-])ccc1COP(N)(=O)N(CCCl)CCCl (centres undefined) | 0.8 | >125 | >2500 | 0.04 | – | > 100 | > 100 | – | – | – | – | – | –
NP(=O)(OCc1c(F)cc([N+](=O)[O-])cc1F)N(CCCl)CCCl (centres undefined) | 0.17 | 1520 | 20880 | 0.0008 | 0.99 | 17 | 257 | 1450 | – | 1.29 | 9.2 | 1.37 | 485
C[C@@H](OP(N)(=O)N(CCCl)CCCl)c1ccc([N+](=O)[O-])cc1 (some centres undefined) | 0.28 | >3500 | 28500 | 0.002 | > 10 | 57 | > 1000 | 34 | 1400 | > 30 | – | – | –
